Test results: ChEMBL document CHEMBL5150051, “Identification and Characterization of a Novel Indoleamine 2,3-Dioxygenase 1 Protein Degrader for Glioblastoma” (J Med Chem, 2022)
Calls of active or inactive are those of the source. No cut-off for these calls is given here.

Legend:
[1] = biological target: T1, Protein cereblon/Indoleamine 2,3-dioxygenase 1 (Homo sapiens, UniProt P14902+Q96SW2); experiment: Protac activity at IDO1/CRBN in IFNgamma-stimulated human GBM43 cells assessed as IDO1 degradation by measuring decrease in protein level measured after 24 hrs by Western blotting analysis; assay type: cell-based; details: GBM, dose 0.1-10 µM, DDE = dose-dependent effect
In short: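 GBM43 cells stimulated with 50 ng/mL human IFNγ for 24 h, then treated across 0.01 to 30 μM for 24 h. IDO1 was quantified by western blot densitometry as percent of IFNγ-induced untreated level. DC50 came from the dose-response curve; n = 3 independent experiments, mean ± SEM.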
Target sequence in this assay (P14902 whole entry, looked up): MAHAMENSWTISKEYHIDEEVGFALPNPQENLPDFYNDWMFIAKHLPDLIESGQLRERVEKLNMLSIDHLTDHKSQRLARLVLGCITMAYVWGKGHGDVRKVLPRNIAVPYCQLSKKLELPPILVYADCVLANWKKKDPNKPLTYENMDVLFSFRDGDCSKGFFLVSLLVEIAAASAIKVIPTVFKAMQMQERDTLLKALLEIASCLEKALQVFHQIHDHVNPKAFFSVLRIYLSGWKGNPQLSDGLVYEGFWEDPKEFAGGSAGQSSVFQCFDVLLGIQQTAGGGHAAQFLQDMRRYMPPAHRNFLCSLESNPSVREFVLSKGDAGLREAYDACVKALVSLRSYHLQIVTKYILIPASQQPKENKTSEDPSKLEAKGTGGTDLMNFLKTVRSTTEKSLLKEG
Target sequence in this assay (Q96SW2 whole entry, looked up): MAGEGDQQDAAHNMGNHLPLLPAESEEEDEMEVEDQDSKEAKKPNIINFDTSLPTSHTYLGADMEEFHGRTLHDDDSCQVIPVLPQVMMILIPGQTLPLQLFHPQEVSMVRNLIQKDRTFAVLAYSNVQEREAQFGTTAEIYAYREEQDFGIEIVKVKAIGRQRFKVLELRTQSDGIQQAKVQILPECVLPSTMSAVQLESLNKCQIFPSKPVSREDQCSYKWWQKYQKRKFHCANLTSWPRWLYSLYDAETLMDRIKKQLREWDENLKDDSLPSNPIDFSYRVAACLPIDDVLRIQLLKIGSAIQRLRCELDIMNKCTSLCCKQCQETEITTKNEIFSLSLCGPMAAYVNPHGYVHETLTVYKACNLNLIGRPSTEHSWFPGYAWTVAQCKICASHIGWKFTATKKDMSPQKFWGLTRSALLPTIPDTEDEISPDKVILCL

[2] = biological target: T1, Protein cereblon/Indoleamine 2,3-dioxygenase 1; experiment: Protac activity at IDO1/CRBN in IFNgamma-stimulated human U87 cells assessed as IDO1 degradation by measuring decrease in protein level measured after 24 hrs by Western blotting analysis; assay type: cell-based; details: dose 0.1-10 µM, DDE = dose-dependent effect
In short: (§1)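 U87 cells given human IFNγ 50 ng/mL for 24 h to induce IDO1, then PROTAC over a dose range starting at 0.01 μM and rising to 30 μM for 24 h. Western blot read-out. IDO1 band densitometry normalized to untreated samples and fitted to give DC50, the concentration giving 50% IDO1 degradation. n = 3 independent experiments, mean ± SEM.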
Target sequence in this assay (P14902 whole entry, looked up): as the sequence (P14902 whole entry, looked up) above
Target sequence in this assay (Q96SW2 whole entry, looked up): as the sequence (Q96SW2 whole entry, looked up) above

[3] = biological target: T1, Protein cereblon/Indoleamine 2,3-dioxygenase 1; experiment: Protac activity at IDO1/CRBN in IFNgamma-stimulated human U87 cells assessed as IDO1 degradation measured after 24 hrs by Western blotting analysis; assay type: cell-based; in short: as §1
Target sequence in this assay (P14902 whole entry): as the sequence (P14902 whole entry, looked up) above
Target sequence in this assay (Q96SW2 whole entry): as the sequence (Q96SW2 whole entry, looked up) above

[4] = biological target: T1, Protein cereblon/Indoleamine 2,3-dioxygenase 1; experiment: Protac activity at IDO1/CRBN in IFNgamma-stimulated human PANC-1 cells assessed as IDO1 degradation by measuring decrease in intracellular protein level measured after 24 hrs by Western blotting analysis; assay type: cell-based; details: dose 1-10 µM, DDE = dose-dependent effect
Target sequence in this assay (P14902 whole entry, looked up): as the sequence (P14902 whole entry, looked up) above
Target sequence in this assay (Q96SW2 whole entry, looked up): as the sequence (Q96SW2 whole entry, looked up) above

[5] = biological target: T1, Protein cereblon/Indoleamine 2,3-dioxygenase 1; experiment: Protac activity at IDO1/CRBN in IFNgamma-stimulated human SK-OV-3 cells assessed as IDO1 degradation by measuring decrease in intracellular protein level measured after 24 hrs by Western blotting analysis; assay type: cell-based; details: dose 1-10 µM, DDE = dose-dependent effect
Target sequence in this assay (P14902 whole entry, looked up): as the sequence (P14902 whole entry, looked up) above
Target sequence in this assay (Q96SW2 whole entry, looked up): as the sequence (Q96SW2 whole entry, looked up) above

[6] = biological target: T1, Protein cereblon/Indoleamine 2,3-dioxygenase 1; experiment: Protac activity at IDO1/CRBN in IFNgamma-stimulated human PC-3 cells assessed as IDO1 degradation by measuring decrease in intracellular protein level measured after 24 hrs by Western blotting analysis; assay type: cell-based; details: dose 1-10 µM, DDE = dose-dependent effect
Target sequence in this assay (P14902 whole entry, looked up): as the sequence (P14902 whole entry, looked up) above
Target sequence in this assay (Q96SW2 whole entry, looked up): as the sequence (Q96SW2 whole entry, looked up) above

[7] = biological target: T1, Protein cereblon/Indoleamine 2,3-dioxygenase 1; experiment: Protac activity at IDO1/CRBN in IFNgamma-stimulated human DIPG007 cells assessed as IDO1 degradation measured after 24 hrs by Western blotting analysis; assay type: cell-based; details: HSJD-DIPG-007, dose 0.1-10 µM, DDE = dose-dependent effect
Target sequence in this assay (P14902 whole entry, looked up): as the sequence (P14902 whole entry, looked up) above
Target sequence in this assay (Q96SW2 whole entry, looked up): as the sequence (Q96SW2 whole entry, looked up) above

[8] = biological target: T1, Protein cereblon/Indoleamine 2,3-dioxygenase 1; experiment: Protac activity at CRBN/IDO1-FLAG expressed in human U87 cells assessed as IDO1 degradation measured at 1 to 10 uM after 24 hrs by Western blotting analysis; assay type: cell-based; details: dose 1-10 µM
[9] = biological target: T1, Protein cereblon/Indoleamine 2,3-dioxygenase 1; experiment: Protac activity at CRBN/IDO1-HA expressed in human U87 cells assessed as IDO1 degradation measured at 1 to 10 uM after 24 hrs by Western blotting analysis; assay type: cell-based; details: dose 1-10 µM
[10] = biological target: T1, Protein cereblon/Indoleamine 2,3-dioxygenase 1; experiment: Protac activity at CRBN/IDO1-FLAG expressed in human U87 cells assessed as IDO1 degradation in intracellular nuclear compartment measured at 1 to 10 uM after 24 hrs by Western blotting analysis; assay type: subcellular; details: Nucleus, dose 1-10 µM
[11] = biological target: T1, Protein cereblon/Indoleamine 2,3-dioxygenase 1; experiment: Protac activity at CRBN/IDO1-HA expressed in human U87 cells assessed as IDO1 degradation in intracellular cytoplasmic compartment measured at 1 to 10 uM after 24 hrs by Western blotting analysis; assay type: subcellular; details: Cytoplasm, dose 1-10 µM
[12] = biological target: T1, Protein cereblon/Indoleamine 2,3-dioxygenase 1; experiment: Protac activity at IDO1/CRBN in IFNgamma-stimulated human GBM43 cells assessed as IDO1 degradation by measuring decrease in protein level measured at 10 uM for 16 to 96 hrs by Western blotting analysis; assay type: cell-based; details: GBM43 cell, time 16-96 hrs
[13] = biological target: T1, Protein cereblon/Indoleamine 2,3-dioxygenase 1; experiment: Protac activity at IDO1/CRBN in human U87 cells assessed as IDO1 degradation at 10 uM measured after compound washout by Western blotting analysis relative to control; assay type: cell-based
In short: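 U87 cells exposed to PROTAC for 24 h, after which compound was fully withdrawn from the medium and culture continued without it for up to 48 h. IDO1 levels then assessed by western blot.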

[14] = biological target: T1, Protein cereblon/Indoleamine 2,3-dioxygenase 1; experiment: Binding affinity to CRBN/IDO1 (unknown origin) assessed as ternary complex affinity by bio-layer interferometry assay; assay type: protein assay
In short: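 For the ternary complex, compound was preincubated with a 25-fold molar excess of CRBN, and binding of this binary complex to IDO1 was followed in real time.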

[15] = biological target: T1, Protein cereblon/Indoleamine 2,3-dioxygenase 1; experiment: Protac activity at CRBN/IDO1 in IFNgamma-stimulated human U87 cells assessed as decrease in kynurenine level measured after 24 hrs by Ehrlich's test; assay type: cell-based; details: DDE = dose-dependent effect
In short: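 U87 or GBM43 cells given compound together with 50 ng/mL IFNγ for 24 h. Supernatant kynurenine was measured with Ehrlich's reagent. Cells cultured without IFNγ served as control.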

[16] = biological target: T1, Protein cereblon/Indoleamine 2,3-dioxygenase 1; experiment: Protac activity at CRBN/IDO1 in IFNgamma-stimulated human PC-3 cells assessed as decrease in kynurenine level at 10 uM measured after 24 hrs by Ehrlich's test; assay type: cell-based
[17] = biological target: T1, Protein cereblon/Indoleamine 2,3-dioxygenase 1; experiment: Protac activity at CRBN/IDO1 in IFNgamma-stimulated human CD18 cells assessed as decrease in kynurenine level at 10 uM measured after 24 hrs by Ehrlich's test; assay type: cell-based; details: CD18 cell
[18] = biological target: T1, Protein cereblon/Indoleamine 2,3-dioxygenase 1; experiment: Protac activity at IDO1/CRBN in human U87 cells assessed as decrease in phosphorylated p65 in nucleus at 1 to 10 uM measured after 24 hrs by Western blot analysis; assay type: cell-based; details: dose 1-10 µM
In short: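 Cytoplasmic and nuclear fractions prepared from U87 cells after 24 h treatment with DMSO or compound. Fractions blotted for IDO1, phospho-p65 and total p65, with HDAC2 as nuclear marker and tubulin as cytoplasmic marker.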

[19] = Drug uptake in C57BL/6 mouse intestine at 50 mg/kg, ip treated 5 days/week for 3 weeks by LC/MS/MS analysis; assay type: ADME, organism-based; details: in vivo, 504 h
[20] = Drug uptake in C57BL/6 mouse intestine at 100 mg/kg, ip treated 5 days/week for 3 weeks by LC/MS/MS analysis; assay type: ADME, organism-based; details: in vivo, 504 h
[21] = Cmax in C57BL/6 mouse plasma at 25 mg/kg, ip; assay type: ADME, organism-based; design: dose 25 mg/kg, route ip
[22] = Cmax in C57BL/6 mouse brain at 25 mg/kg, ip; assay type: ADME, organism-based; design: dose 25 mg/kg, route ip
[23] = system: Mus musculus; experiment: In vivo Protac activity at IDO1/CRBN in GL261 cells expressing mIDO1 cDNA mouse model assessed as decrease in IDO1 protein level in tumor measured at 25 mg/kg, ip
[24] = biological target: Ido1/Crbn (Mus musculus) (UniProt P28776+Q8C7D2); experiment: Protac activity at CRBN/IDO1 non-enzyme mediated p65 phosphorylation in mouse GL261 cells expressing IDO1 cDNA measured at 0.1 to 10 uM after 24 hrs by Western blotting analysis; details: dose 0.1-10 µM
Ido1/Crbn (Mus musculus), sequence (P28776 whole entry, looked up): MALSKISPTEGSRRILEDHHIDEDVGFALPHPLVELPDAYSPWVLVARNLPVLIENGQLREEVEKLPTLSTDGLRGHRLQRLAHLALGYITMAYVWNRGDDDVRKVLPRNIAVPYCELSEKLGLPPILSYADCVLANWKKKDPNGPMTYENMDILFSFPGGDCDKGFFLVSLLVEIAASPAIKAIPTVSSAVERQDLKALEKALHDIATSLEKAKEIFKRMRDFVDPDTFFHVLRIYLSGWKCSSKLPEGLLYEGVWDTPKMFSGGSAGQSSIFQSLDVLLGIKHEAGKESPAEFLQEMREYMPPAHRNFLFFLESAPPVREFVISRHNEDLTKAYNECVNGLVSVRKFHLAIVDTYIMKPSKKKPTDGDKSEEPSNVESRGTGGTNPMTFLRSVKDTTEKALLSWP
Ido1/Crbn (Mus musculus), sequence (Q8C7D2 whole entry, looked up): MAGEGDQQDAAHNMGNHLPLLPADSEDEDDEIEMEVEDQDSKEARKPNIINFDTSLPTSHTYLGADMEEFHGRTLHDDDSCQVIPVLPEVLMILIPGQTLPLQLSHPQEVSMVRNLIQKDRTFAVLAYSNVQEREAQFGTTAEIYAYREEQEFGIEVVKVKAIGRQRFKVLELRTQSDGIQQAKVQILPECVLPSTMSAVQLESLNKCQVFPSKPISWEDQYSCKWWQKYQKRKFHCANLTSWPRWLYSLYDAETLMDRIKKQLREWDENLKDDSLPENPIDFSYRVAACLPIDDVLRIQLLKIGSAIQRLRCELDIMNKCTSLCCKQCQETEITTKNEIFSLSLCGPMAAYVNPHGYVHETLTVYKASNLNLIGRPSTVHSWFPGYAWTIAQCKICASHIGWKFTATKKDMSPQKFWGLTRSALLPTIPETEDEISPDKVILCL

[25] = biological target: T1, Protein cereblon/Indoleamine 2,3-dioxygenase 1; experiment: Protac activity at IDO1/CRBN in IFNgamma-stimulated human U87 cells assessed as IDO1 degradation by measuring decrease in protein level measured at 10 uM continuous upto 72 hrs by Western blotting analysis; details: U87 cell

Compound: C[C@@H](C(=O)Nc1ccc(OC2CCN(C(=O)CCOCCOCCNc3cccc4c3C(=O)N(C3CCC(=O)NC3=O)C4=O)CC2)cc1)[C@H]1CC[C@@H](c2ccnc3ccc(F)cc32)CC1 (stereo not given in full)
- Activity [1]: Dde
- Activity [2]: Dde
- EC50 [3]: 329 nM
- Activity [4]: Dde
- Activity [5]: Dde
- Activity [6]: Dde
- Activity [7]: Dde
- Activity [8]: Active
- Activity [9]: Active
- Activity [10]: Active
- Activity [11]: Active
- Activity [12]: Active
- Activity [13]: Active
- K [14]: 117 nM
- inhibition [15]: Dde
- inhibition [16]: Active
- inhibition [17]: Active
- Activity [18]: Active
- Drug uptake [19]: Active
- Drug uptake [20]: Active
- Cmax [21]: 365 µM
- Cmax [22]: 2 µM
- Activity [23]: Active
- inhibition [24]: Active
- Activity [25]: Active
